From ChEMBL document CHEMBL4130629 (J Med Chem, 2018)

Key:
MT2 = test: Cytotoxicity against human MT2 cells assessed as decrease in cell viability after 3 days […]; format: functional; details: MT2, 72 h
[1] = system: Human immunodeficiency virus 1; test: Antiviral activity against ENV pseudotyped CCR5-tropic HIV1 […] infected in human HeLa67 cells after 3 days by luciferase reporter gene assay; format: functional, organism-based; details: Human immunodeficiency virus 1, HeLa67, 72 h
Outline: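 Single-cycle infection with env-deleted, luciferase-reporter HIV-1 pseudotyped with the JRFL (CCR5) envelope, supplied by transfection; viral titers normalized by luminescence without compound. HeLa 67 cells were infected in the presence of compounds given as 3-fold serial dilutions made from 30 mM DMSO stocks.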

[2] = Metabolic stability in human liver microsomes assessed as parent compound remaining after 10 mins; format: ADME, microsome; details: read-out: Stability
Outline: (§1)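 Compound at 3 μM was incubated with human or rat liver microsomes, and the percentage of parent compound remaining was measured after 10 min.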

[3] = Metabolic stability in rat liver microsomes assessed as parent compound remaining after 10 mins; format: ADME, microsome; details: read-out: Stability; outline: as §1
[4] = Permeability in human Caco2 cells; format: ADME, cell-based; details: Caco-2, read-out: permeability
[5] = Half life in human liver microsomes; format: ADME, microsome

Compound | EC50 [1] | remaining at 10 min [2] | remaining at 10 min [3] | Papp [4] | half-life [5] | CC50 (MT2)
COc1cnc(-c2cnccn2)c2[nH]cc(C(=O)C(=O)N3CCN(C(=O)c4ccccn4)[C@@H](C)C3)c12 | 1.04 nM | – | – | – | – | 267000 to 300000 nM
COc1cnc(-n2cc(C)cn2)c2[nH]cc(C(=O)C(=O)N3CCN(C(=O)c4ccccc4)CC3)c12 | – | – | – | – | – | 243000 nM
CNc1cnc(-c2ncc(OC)c3c(C(=O)C(=O)N4CCN(C(=O)c5ccccc5)CC4)c[nH]c23)cn1 | 0.02 nM | – | – | – | 21 min | > 95000 nM
CNC(=O)c1ncn(-c2ncc(OC)c3c(C(=O)C(=O)N4CCN(C(=O)c5ccccc5)CC4)c[nH]c23)n1 | 0.1 nM | – | – | – | – | > 300000 nM
COc1cnc(-c2cccc(C)n2)c2[nH]cc(C(=O)C(=O)N3CCN(C(=O)c4ccccc4)CC3)c12 | 0.59 nM | – | – | 13.4 ×10⁻⁶ cm/s | 12 min | 30000 nM
COc1cnc(-c2cccnc2)c2[nH]cc(C(=O)C(=O)N3CCN(C(=O)c4ccccc4)CC3)c12 | 0.09 nM | – | – | < 1.5 ×10⁻⁶ cm/s | 41 min | 10000 nM
COc1cnc(-c2ccncc2)c2[nH]cc(C(=O)C(=O)N3CCN(C(=O)c4ccccc4)CC3)c12 | 0.33 nM | – | – | – | – | 6000 nM
COc1cnc(-c2nccs2)c2[nH]cc(C(=O)C(=O)N3CCN(C(=O)c4ccccc4)CC3)c12 | 0.02 nM | – | – | < 1.5 ×10⁻⁶ cm/s | 17 min | > 150000 nM
COc1cnc(-c2ccoc2)c2[nH]cc(C(=O)C(=O)N3CCN(C(=O)c4ccccc4)CC3)c12 | 0.11 nM | – | – | 4.6 ×10⁻⁶ cm/s | 29 min | 146000 nM
COc1cnc(-n2cnc(SC)n2)c2[nH]cc(C(=O)C(=O)N3CCN(C(=O)c4ccccc4)CC3)c12 | 0.03 nM | 68% | 91% | < 1.5 ×10⁻⁶ cm/s | – | > 300000 nM
COc1cnc(-n2cnc(C(=O)N3CCN(C)CC3)n2)c2[nH]cc(C(=O)C(=O)N3CCN(C(=O)c4ccccc4)CC3)c12 | 6.54 nM | – | – | – | – | > 150000 nM
COc1cnc(-c2cccs2)c2[nH]cc(C(=O)C(=O)N3CCN(C(=O)c4ccccc4)CC3)c12 | 0.12 nM | – | – | 6.6 ×10⁻⁶ cm/s | 18 min | 36000 nM
COc1cnc(-n2ccc(-c3cccc(-c4nn[nH]n4)c3)n2)c2[nH]cc(C(=O)C(=O)N3CCN(C(=O)c4ccccc4)CC3)c12 | 0.02 nM | – | – | – | – | 128000 nM
COc1cnc(-n2ccc(-c3ccc(-c4nn[nH]n4)cc3)n2)c2[nH]cc(C(=O)C(=O)N3CCN(C(=O)c4ccccc4)CC3)c12 | 0.03 nM | – | – | – | – | > 300000 nM
COc1cnc(-n2cc(C)nn2)c2[nH]cc(C(=O)C(=O)N3CCN(C(=O)c4ccccc4)CC3)c12 | 0.06 nM | 94% | 84% | 16.6 ×10⁻⁶ cm/s | – | > 300000 nM
CCCSc1ncn(-c2ncc(OC)c3c(C(=O)C(=O)N4CCN(C(=O)c5ccccc5)CC4)c[nH]c23)n1 | 0.015 nM | – | – | – | – | 7000 nM
COc1cnc(-c2cccc(N)n2)c2[nH]cc(C(=O)C(=O)N3CCN(C(=O)c4ccccc4)CC3)c12 | 0.09 nM | – | – | 6.6 ×10⁻⁶ cm/s | 13 min | 122000 nM
COc1cnc(-c2ccnnc2)c2[nH]cc(C(=O)C(=O)N3CCN(C(=O)c4ccccc4)CC3)c12 | 0.19 nM | – | – | < 1.5 ×10⁻⁶ cm/s | 48 min | 14000 nM
COc1cnc(-c2cccnn2)c2[nH]cc(C(=O)C(=O)N3CCN(C(=O)c4ccccc4)CC3)c12 | 0.17 nM | – | – | 2.4 ×10⁻⁶ cm/s | 29 min | > 300000 nM
COc1cnc(-c2ccco2)c2[nH]cc(C(=O)C(=O)N3CCN(C(=O)c4ccccc4)CC3)c12 | 0.02 nM | – | – | 8.6 ×10⁻⁶ cm/s | 19 min | 281000 to 300000 nM
CCc1ncc(-c2ncc(OC)c3c(C(=O)C(=O)N4CCN(C(=O)c5ccccc5)CC4)c[nH]c23)s1 | 0.03 nM | – | – | 14.1 ×10⁻⁶ cm/s | 7 min | 120000 nM
COc1cnc(-c2cncc(N)n2)c2[nH]cc(C(=O)C(=O)N3CCN(C(=O)c4ccccc4)CC3)c12 | 0.06 nM | – | – | 1.5 to 2.2 ×10⁻⁶ cm/s | 21 min | 14000 nM
COc1cnc(-n2cnc(C(=O)N(C)C)n2)c2[nH]cc(C(=O)C(=O)N3CCN(C(=O)c4ccccc4)CC3)c12 | 0.1 nM | – | – | – | – | > 300000 nM
COc1cnc(-c2cnccn2)c2[nH]cc(C(=O)C(=O)N3CCN(C(=O)c4ccccc4)CC3)c12 | 0.04 nM | – | – | 17 ×10⁻⁶ cm/s | 19 min | 3460 nM
COc1cnc(-c2cscn2)c2[nH]cc(C(=O)C(=O)N3CCN(C(=O)c4ccccc4)CC3)c12 | 0.11 nM | – | – | 21.7 ×10⁻⁶ cm/s | 39 min | –
COc1cnc(-n2ccc(N)n2)c2[nH]cc(C(=O)C(=O)N3CCN(C(=O)c4ccccc4)[C@H](C)C3)c12 | 0.16 nM | 92% | 91% | – | – | > 300000 nM
COc1cnc(-c2ccsc2)c2[nH]cc(C(=O)C(=O)N3CCN(C(=O)c4ccccc4)CC3)c12 | 0.13 nM | – | – | 3.9 ×10⁻⁶ cm/s | 13 min | 43000 nM
COc1cnc(-n2cnc(C)n2)c2[nH]cc(C(=O)C(=O)N3CCN(C(=O)c4ccccc4)[C@@H](C)C3)c12 | 0.52 nM | – | 95% | – | – | > 300000 nM

Continued, in another order:

EC50 [1] | remaining at 10 min [2] | remaining at 10 min [3] | Papp [4] | half-life [5] | Compound | CC50 (MT2)
0.08 nM | 95% | 95% | 21.9 ×10⁻⁶ cm/s | – | COc1cnc(-n2cncn2)c2[nH]cc(C(=O)C(=O)N3CCN(C(=O)c4ccccc4)[C@H](C)C3)c12 | > 300000 nM
4.07 nM | 99% | 95% | 9.6 ×10⁻⁶ cm/s | – | COc1cnc(-n2ncnc2C)c2[nH]cc(C(=O)C(=O)N3CCN(C(=O)c4ccccc4)CC3)c12 | > 300000 nM
19.8 nM | – | – | – | – | COc1cnc(-n2ccc(CN(C)C)n2)c2[nH]cc(C(=O)C(=O)N3CCN(C(=O)c4ccccc4)[C@H](C)C3)c12 | > 300000 nM
0.26 nM | – | – | – | – | COc1cnc(-c2cn(C)c(=O)cn2)c2[nH]cc(C(=O)C(=O)N3CCN(C(=O)c4ccccc4)CC3)c12 | > 150000 nM
0.06 nM | – | – | – | 26 min | COc1cnc(-c2cnc(N)s2)c2[nH]cc(C(=O)C(=O)N3CCN(C(=O)c4ccccc4)CC3)c12 | > 250000 nM
0.07 nM | 68% | 85% | – | – | COc1cnc(-n2nccc2N)c2[nH]cc(C(=O)C(=O)N3CCN(C(=O)c4ccccc4)[C@H](C)C3)c12 | > 300000 nM
0.26 nM | – | – | < 1 ×10⁻⁶ cm/s | 47 min | COc1cnc(-c2cc[nH]n2)c2[nH]cc(C(=O)C(=O)N3CCN(C(=O)c4ccccc4)CC3)c12 | 3000 nM
0.91 nM | – | – | – | 8 min | COc1cccc(-c2ncc(OC)c3c(C(=O)C(=O)N4CCN(C(=O)c5ccccc5)CC4)c[nH]c23)n1 | 64000 nM
0.05 nM | 87% | 81% | < 1.5 ×10⁻⁶ cm/s | – | CNC(=O)c1ccn(-c2ncc(OC)c3c(C(=O)C(=O)N4CCN(C(=O)c5ccccc5)CC4)c[nH]c23)n1 | 166000 nM
0.17 nM | 95% | 99% | < 1.5 ×10⁻⁶ cm/s | – | COc1cnc(-n2cnc(N)n2)c2[nH]cc(C(=O)C(=O)N3CCN(C(=O)c4ccccc4)[C@H](C)C3)c12 | > 300000 nM
1.43 nM | 94% | 100% | 21.6 ×10⁻⁶ cm/s | – | COc1cnc(-n2nccc2C)c2[nH]cc(C(=O)C(=O)N3CCN(C(=O)c4ccccc4)CC3)c12 | > 300000 nM
0.04 nM | – | – | 3.3 ×10⁻⁶ cm/s | 68 min | COc1cnc(-c2cnc(N)cn2)c2[nH]cc(C(=O)C(=O)N3CCN(C(=O)c4ccccc4)CC3)c12 | 20000 nM
0.37 nM | – | – | 7.2 ×10⁻⁶ cm/s | 37 min | COc1cnc(-c2ncco2)c2[nH]cc(C(=O)C(=O)N3CCN(C(=O)c4ccccc4)CC3)c12 | 15000 nM
0.1 nM | – | – | – | 17 min | CCOc1ncc(-c2ncc(OC)c3c(C(=O)C(=O)N4CCN(C(=O)c5ccccc5)CC4)c[nH]c23)s1 | > 300000 nM
0.13 nM | – | – | 13.4 ×10⁻⁶ cm/s | 15 min | COc1cnc(-c2ccccn2)c2[nH]cc(C(=O)C(=O)N3CCN(C(=O)c4ccccc4)CC3)c12 | 4000 nM
0.11 nM | – | – | 37.8 ×10⁻⁶ cm/s | 15 min | COc1cnc(-c2ccncn2)c2[nH]cc(C(=O)C(=O)N3CCN(C(=O)c4ccccc4)CC3)c12 | 285000 to 300000 nM
1.28 nM | – | – | 10.6 ×10⁻⁶ cm/s | 32 min | COc1cnc(-c2ncccn2)c2[nH]cc(C(=O)C(=O)N3CCN(C(=O)c4ccccc4)CC3)c12 | > 300000 nM
0.04 nM | – | – | < 1.5 ×10⁻⁶ cm/s | > 100 min | COc1cnc(-c2cnc(O)cn2)c2[nH]cc(C(=O)C(=O)N3CCN(C(=O)c4ccccc4)CC3)c12 | > 300000 nM
0.14 nM | – | – | – | – | COc1cnc(-n2cnc(N3CCN(C)CC3)n2)c2[nH]cc(C(=O)C(=O)N3CCN(C(=O)c4ccccc4)CC3)c12 | > 300000 nM
0.78 nM | – | – | – | – | CCCS(=O)(=O)c1ncn(-c2ncc(OC)c3c(C(=O)C(=O)N4CCN(C(=O)c5ccccc5)CC4)c[nH]c23)n1 | 207000 nM
0.03 nM | – | – | 1.5 ×10⁻⁶ cm/s | 19 min | COc1cnc(-c2cncs2)c2[nH]cc(C(=O)C(=O)N3CCN(C(=O)c4ccccc4)CC3)c12 | 297000 to 300000 nM
0.13 nM | – | – | – | – | COc1ncn(-c2ncc(OC)c3c(C(=O)C(=O)N4CCN(C(=O)c5ccccc5)CC4)c[nH]c23)n1 | 285000 nM
